This is an account of results in article PMC4968691 (Inorganic chemistry, 2012).

Data set [1] in a line: ^177Lu/^64Cu human blood serum competition. The format is in vitro ADME. The method in brief: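 Test chelator was labelled with 177Lu or 64Cu in 10 mM NaOAc pH 5.0 for 10 min at ambient temperature. Thawed human serum (750 µL), 300 µL complex and 450 µL PBS were run in triplicate at 37 °C and 550 rpm. Sampling was at 1.5/24 h (177Lu) and 1/20 h (64Cu). Aliquots were PBS-diluted, counted and passed through PD-10 size exclusion, and the PBS eluate was counted as serum-bound. Result is % chelate-bound.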

Data set [2] can be described thus: ^67Ga/^111In mouse serum competition. To be noted: mouse blood serum. Type of data set: in vitro ADME. A digest of the protocol:
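Test chelator (0.3 mg/mL) was labelled with 67Ga (NaOAc 10 mM, pH 4) or 111In (pH 5) for 10 min at ambient temperature. Complex was added to thawed mouse serum plus PBS in triplicate and held at ambient temperature. Sampling was at 15 min, 1 h and 2 h (67Ga) and 1 and 24 h (111In). Aliquots were diluted to 2.5 mL PBS, counted and loaded on PD-10. The 3.5 mL PBS eluate, holding protein-bound activity, was counted against pre-load activity.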

Data set [3] is described as follows: ^64Cu biodistribution in healthy nude athymic mice. The format is in vivo, mouse. To be noted: n = 4. A digest of the protocol:
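Healthy nude athymic mice received the HPLC-purified 64Cu complex by tail vein: ~30 µCi (~3 µg) in 200 µL of 2:1 saline:PBS, pH 7. Mice were killed by CO2 at 15 min, 1, 4 and 24 h (n = 4). Organs were rinsed, air-dried 5 min, weighed and gamma-counted. Counts were background- and decay-corrected, calibrated against 64Cu standards and expressed as %ID/g.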

For data set [4] the following is noted: 24 h, with both ^177Lu and ^111In; cited from earlier work.

Regarding `O=C(O)CN1CCN(CC(=O)O)CCN(CC(=O)O)CCN(CC(=O)O)CC1` [DOTA, 1,4,7,10-tetraazacyclododecane-1,4,7,10-tetraacetic acid], the “long-term stability (% chelator-bound radiometal)” value in data set [1] (20 h, 37 °C, 550 rpm, ^64Cu, n = 3) came out at 74%.

On to `O=C(O)c1cccc(CN(CCN(Cc2cn(Cc3ccccc3)nn2)Cc2cccc(C(=O)O)n2)Cc2cn(Cc3ccccc3)nn2)n1` [H2azapa, N,N′-[1-Benzyl-1,2,3-triazole-4-yl]methyl-N,N′-[6-(carboxy)-pyridin-2-yl]-1,2-diaminoethane], for which the “^111In transchelated by serum proteins” value in data set [2] (24 h, ^111In complex) was 35%. For the same compound, the “^64Cu transchelated to serum proteins” value in data set [1] (20 h, 37 °C) is reported as 2%. The “^177Lu transchelated by serum proteins” value in data set [1] (24 h, ^177Lu complex) came out at 54%. In addition, the “organ uptake, heart” value in data set [3] (4 h post i.v. injection) stood at 3.8 % ID/g; in data set [3] (24 h post i.v. injection) it was 3.4 % ID/g.

On to `O=C(O)CN(CCN(CC(=O)O)Cc1cccc(C(=O)O)n1)Cc1cccc(C(=O)O)n1` [H4octapa], for which, in data set [4], the stable in serum is reported as above 85% and the “transchelated by serum proteins” value was below 15%.

Take `O=C([O-])CN(CCN(CC(=O)[O-])CC(=O)[O-])CCN(CC(=O)[O-])CC(=O)[O-].[111In+3].[H+].[H+]` [[^111In(DTPA)]^2−]: the “medium-term stability (% chelator-bound radiometal)” value in data set [2] (1 h, 25 °C, n = 3) is listed as 87 (±2) %. In addition, in data set [2] (24 h, 25 °C, ^111In, n = 3), the “long-term stability (% chelator-bound radiometal)” value is reported as 88 (±2) %.

As for `O=C([O-])CN1CCN(CC(=O)[O-])CCN(CC(=O)[O-])CCN(CC(=O)[O-])CC1.[177Lu+3].[H+]` [[^177Lu(DOTA)]^−], in data set [1] (1.5 h, 37 °C, 550 rpm, ^177Lu, n = 3), the “medium-term stability (% chelator-bound radiometal)” value is recorded as 87.7 (±0.7) %. The “long-term stability (% chelator-bound radiometal)” value in data set [1] (24 h, 37 °C, 550 rpm, ^177Lu, n = 3) is on record as 87 (±2) %.
